Experimental data taken from ChEMBL document CHEMBL1275556, “High prevalence of plasmid-mediated quinolone resistance genes qnr and aac(6')-Ib-cr in clinical isolates of Enterobacteriaceae from nine teaching hospitals in China” (2008).

Assays:
Enterobacter cloacae [1] = test: Antimicrobial activity against aac(6')-Ib-cr-negative Enterobacter cloacae WH42 harboring wild-type GyrA, ParC, GyrB and qnrA genes by agar dilution method; type: functional
Klebsiella pneumoniae [2] = test: Antimicrobial activity against aac(6')-Ib-cr-positive Klebsiella pneumoniae SY26 harboring GyrA S83I, ParC S80I mutant, wild-type GyrB and qnrB genes by agar dilution method; type: functional
Summary of the method: (§1)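 MICs were determined on clinical isolates by CLSI agar dilution (M7-A7) and interpreted against CLSI M100-S17 breakpoints.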

Klebsiella pneumoniae [3] = test: Antimicrobial activity against aac(6')-Ib-cr-positive Klebsiella pneumoniae JN132T harboring qnrB gene by agar dilution method; type: functional
Summary of the method: (§2)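 Transconjugants were made by conjugating a qnr/aac(6')-Ib-cr donor with azide-resistant E. coli J53. Selection used Trypticase soy agar with sodium azide 150 µg/ml and sulfamethoxazole 180 µg/ml. […] MICs were read by CLSI agar dilution (M7-A7) and interpreted per M100-S17.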

Citrobacter freundii [4] = test: Antimicrobial activity against aac(6')-Ib-cr-positive Citrobacter freundii JN1T by agar dilution method; type: functional
Summary of the method: (§3)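 MICs were determined by the CLSI agar dilution method (M7-A7) and interpreted against CLSI M100-S17 breakpoints.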

Enterobacter cloacae [5] = test: Antimicrobial activity against aac(6')-Ib-cr-negative Enterobacter cloacae WH42T harboring qnrA gene by agar dilution method; type: functional
Klebsiella pneumoniae [6] = test: Antimicrobial activity against aac(6')-Ib-cr-positive Klebsiella pneumoniae SY26T harboring wild-type GyrA, ParC, GyrB and qnrB genes by agar dilution method; type: functional
Summary of the method: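 Transconjugants were made by conjugating a qnr/aac(6')-Ib-cr donor with azide-resistant E. coli J53. MICs were read by CLSI agar dilution (M7-A7) and interpreted per M100-S17.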

Enterobacter cloacae [7] = test: Antimicrobial activity against aac(6')-Ib-cr-negative Enterobacter cloacae GZ47T harboring qnrB gene by agar dilution method; type: functional
Escherichia coli [8] = test: Antimicrobial activity against aac(6')-Ib-cr-positive Escherichia coli FJ3 harboring GyrA S83L, ParC S80R mutant, wild-type GyrB and qnrB genes by agar dilution method; type: functional; summary of the method: as §3
Enterobacter cloacae [9] = test: Antimicrobial activity against aac(6')-Ib-cr-positive Enterobacter cloacae FJ63T harboring qnrS gene by agar dilution method; type: functional
Citrobacter freundii [10] = test: Antimicrobial activity against aac(6')-Ib-cr-positive Citrobacter freundii PU55 harboring GyrA T83I, ParC S80I mutant, wild-type GyrB, qnrA genes by agar dilution method; type: functional; summary of the method: as §3
Citrobacter freundii [11] = test: Antimicrobial activity against aac(6')-Ib-cr-positive Citrobacter freundii JN1 harboring GyrA T83I, ParC S80I mutant, wild-type GyrB and qnrA genes by agar dilution method; type: functional; summary of the method: as §3
Citrobacter freundii [12] = test: Antimicrobial activity against aac(6')-Ib-cr-negative Citrobacter freundii JN64T harboring qnrA gene by agar dilution method; type: functional; summary of the method: as §3
Enterobacter cloacae [13] = test: Antimicrobial activity against aac(6')-Ib-cr-positive Enterobacter cloacae FJ63 harboring GyrA S83I, GyrA D87A, ParC S80I mutant, wild-type GyrB and qnrS genes by agar dilution method; type: functional
Klebsiella pneumoniae [14] = test: Antimicrobial activity against aac(6')-Ib-cr-positive Klebsiella pneumoniae WH99 harboring wild-type GyrA, ParC, GyrB and qnrB genes by agar dilution method; type: functional; summary of the method: as §1
Enterobacter cloacae [15] = test: Antimicrobial activity against aac(6')-Ib-cr-negative Enterobacter cloacae FJ61T harboring qnrS gene by agar dilution method; type: functional
Klebsiella pneumoniae [16] = test: Antimicrobial activity against aac(6')-Ib-cr-positive Klebsiella pneumoniae GZ40 harboring GyrA S83I, ParC S80I mutant, wild-type GyrB and qnrB genes by agar dilution method; type: functional; summary of the method: as §3
Citrobacter freundii [17] = test: Antimicrobial activity against aac(6')-Ib-cr-positive Citrobacter freundii TJ15T harboring wild-type GyrA, ParC, GyrB genes by agar dilution method; type: functional; summary of the method: as §3
Klebsiella pneumoniae [18] = test: Antimicrobial activity against aac(6')-Ib-cr-positive Klebsiella pneumoniae JN132 harboring GyrA S83I, ParC S80I mutant, wild-type GyrB and qnrB genes by agar dilution method; type: functional; summary of the method: as §1
Klebsiella pneumoniae [19] = test: Antimicrobial activity against aac(6')-Ib-cr-positive Klebsiella pneumoniae GZ40T harboring qnrB gene by agar dilution method
Escherichia coli [20] = test: Antimicrobial activity against aac(6')-Ib-cr-negative Escherichia coli PU12 harboring GyrA S83L mutant, wild-type GyrB, ParC and qnrS genes by agar dilution method; type: functional; summary of the method: as §3
Enterobacter cloacae [21] = test: Antimicrobial activity against aac(6')-Ib-cr-negative Enterobacter cloacae SH39T harboring qnrA gene by agar dilution method; type: functional
Enterobacter cloacae [22] = test: Antimicrobial activity against aac(6')-Ib-cr-negative Enterobacter cloacae FJ67T harboring qnrS gene by agar dilution method; type: functional
Citrobacter freundii [23] = test: Antimicrobial activity against aac(6')-Ib-cr-positive Citrobacter freundii JS33T harboring qnrA gene by agar dilution method; type: functional; summary of the method: as §3
Enterobacter cloacae [24] = test: Antimicrobial activity against aac(6')-Ib-cr-negative Enterobacter cloacae SH39 harboring GyrA S83I, ParC S80I mutant, wild-type GyrB and qnrA genes by agar dilution method; type: functional
Citrobacter freundii [25] = test: Antimicrobial activity against aac(6')-Ib-cr-positive Citrobacter freundii PU55T harboring wild-type GyrA, ParC, GyrB and qnrA genes by agar dilution method
Enterobacter cloacae [26] = test: Antimicrobial activity against aac(6')-Ib-cr-negative Enterobacter cloacae GZ51T harboring qnrA gene by agar dilution method; type: functional
Enterobacter cloacae [27] = test: Antimicrobial activity against aac(6')-Ib-cr-negative Enterobacter cloacae FJ67 harboring […] and qnrS genes by agar dilution method; type: functional
Citrobacter freundii [28] = test: Antimicrobial activity against aac(6')-Ib-cr-negative Citrobacter freundii JN64 harboring GyrA T83I, wild-type ParC, GyrB and qnrA genes by agar dilution method; type: functional; summary of the method: as §3
Klebsiella pneumoniae [29] = test: Antimicrobial activity against aac(6')-Ib-cr-positive Klebsiella pneumoniae JN41 harboring GyrA S83I, ParC S80I mutant, wild-type GyrB and qnrB genes by agar dilution method; type: functional; summary of the method: as §1
Citrobacter freundii [30] = test: Antimicrobial activity against aac(6')-Ib-cr-positive Citrobacter freundii JS33 harboring GyrA T83I mutant, wild-type ParC, GyrB, qnrA and qnrB genes by agar dilution method; type: functional; summary of the method: as §3
Klebsiella pneumoniae [31] = test: Antimicrobial activity against aac(6')-Ib-cr-negative Klebsiella pneumoniae SY22 harboring GyrA S83I, ParC S80I mutant, wild-type GyrB and qnrS genes by agar dilution method; type: functional; summary of the method: as §3
Klebsiella pneumoniae [32] = test: Antimicrobial activity against aac(6')-Ib-cr-positive Klebsiella pneumoniae JN41T harboring qnrB gene by agar dilution method; type: functional; summary of the method: as §2
Enterobacter cloacae [33] = test: Antimicrobial activity against aac(6')-Ib-cr-negative Enterobacter cloacae FJ61 harboring GyrA S83I, GyrA D87A, ParC S80I mutant, wild-type GyrB and qnrS genes by agar dilution method; type: functional
Enterobacter cloacae [34] = test: Antimicrobial activity against aac(6')-Ib-cr-negative Enterobacter cloacae GZ51 harboring qnrA gene by agar dilution method; type: functional
Escherichia coli [35] = test: Antimicrobial activity against aac(6')-Ib-cr-positive Escherichia coli FJ3T harboring wild-type GyrA, ParC, GyrB and qnrB genes by agar dilution method
Klebsiella pneumoniae [36] = test: Antimicrobial activity against aac(6')-Ib-cr-negative Klebsiella pneumoniae SY22T harboring qnrS gene by agar dilution method; type: functional; summary of the method: as §3
Klebsiella pneumoniae [37] = test: Antimicrobial activity against aac(6')-Ib-cr-positive Klebsiella pneumoniae WH99T harboring qnrB gene by agar dilution method; type: functional; summary of the method: as §2
Escherichia coli [38] = test: Antimicrobial activity against Escherichia coli J53 harboring wild-type GyrA, ParC, GyrB genes by agar dilution method
Citrobacter freundii [39] = test: Antimicrobial activity against aac(6')-Ib-cr-positive Citrobacter freundii TJ15 harboring GyrA T83I, ParC S80I mutant, wild-type GyrB, qnrB genes by agar dilution method; type: functional; summary of the method: as §3
Enterobacter cloacae [40] = test: Antimicrobial activity against aac(6')-Ib-cr-negative Enterobacter cloacae GZ47 harboring qnrB and qnrS genes by agar dilution method; type: functional
Escherichia coli [41] = test: Antimicrobial activity against aac(6')-Ib-cr-negative Escherichia coli PU12T harboring wild-type GyrA, GyrB, ParC and qnrS genes by agar dilution method; type: functional; summary of the method: as §3

Measured: MIC

Cc1cc(NS(=O)(=O)c2ccc(N)cc2)no1 [SULFAMETHOXAZOLE]
256 µg/mL: Enterobacter cloacae [7] | Citrobacter freundii [11] | Enterobacter cloacae [21]
32 µg/mL: Citrobacter freundii [4]
16 µg/mL: Enterobacter cloacae [15] | Enterobacter cloacae [33] | Klebsiella pneumoniae [36] | Escherichia coli [38]
64 µg/mL: Klebsiella pneumoniae [31]
> 256 µg/mL: all other assays above
